In ChEMBL document CHEMBL4033697, “Synthesis of methanesulphonamido-benzimidazole derivatives as gastro-sparing antiinflammatory agents with antioxidant effect” (Bioorg Med Chem Lett, 2017):

How the values were obtained:
[1] = Antioxidant activity of the compound in phosphate buffer at pH 6.6 assessed as potassium ferric cyanide ion reducing activity at 2.5 umol/ml after 20 mins by spectrophotometric method relative to control; format: functional; parameters: scale not given: the % may be the effect or the level left
In short: (§1)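 Methanolic sample (1.0–50.0 […], units as printed) mixed with 0.2 M phosphate buffer pH 6.6 and 1% K3Fe(CN)6, 50 °C for 20 min; cooled, 10% TCA added, aliquot diluted with water plus 0.1% FeCl3, 10 min stand. A700 read against a methanol control; triplicate. Reducing power (%) = [(Atest − Acontrol)/Atest] × 100; EC50 derived; ascorbic acid standard.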

[2] = tested on: Rattus norvegicus; assay: Toxicity in rat model of carrageenan-induced paw edema assessed as behavioral changes at 5 to 75 mg/kg, po measured during compound dosing; format: organism-based; conditions: in vivo
[3] = Antioxidant activity of the compound in phosphate buffer at pH 6.6 assessed as potassium ferric cyanide ion reducing activity at 1 umol/ml after 20 mins by spectrophotometric method relative to control; format: functional; parameters: scale not given: the % may be the effect or the level left; in short: as §1
[4] = tested on: Rattus norvegicus; assay: Anti-inflammatory activity in rat assessed as reduction in carrageenan-induced paw edema at 75 mg/kg, po measured after 5 hrs by plethysmographic method relative to control; format: functional; parameters: scale not given: the % may be the effect or the level left
In short: (§2)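 Rats; carrageenan in 0.9% saline injected into paw; compound suspended in 0.5% w/v CMC given orally 30 min after carrageenan, three graded doses per compound. Paw volume by plethysmograph before and at intervals after treatment; values at 5 h. % reduction in edema = (1 − Vt/Vc) × 100 versus carrageenan control; ED50 from the three graded doses; one-way ANOVA.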

[5] = tested on: Rattus norvegicus; assay: Ulcerogenicity in rat model of carrageenan-induced paw edema assessed as diameter of lesion in gastric wall at 25 mg/kg, po measured after 5 hrs; format: toxicity, organism-based; conditions: in vivo
In short: (§3)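 After oral dosing in 0.5% CMC in the carrageenan paw model, rats were killed by cervical dislocation. Stomachs were inflated with 2% formalin, immersed 10 min to fix, and opened along the greater curvature. Longest lesion diameters were summed as a total lesion score (mm) per animal and averaged per group. Rofecoxib served as negative control and indomethacin as positive control.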

[6] = tested on: Rattus norvegicus; assay: Ulcerogenicity in rat model of carrageenan-induced paw edema assessed as diameter of lesion in gastric wall at 5 mg/kg, po measured after 5 hrs; format: toxicity, organism-based; conditions: in vivo; in short: as §3
[7] = Antioxidant activity of the compound in phosphate buffer at pH 6.6 assessed as potassium ferric cyanide ion reducing activity at 10 umol/ml after 20 mins by spectrophotometric method relative to control; format: functional; parameters: scale not given: the % may be the effect or the level left; in short: as §1
[8] = Antioxidant activity of the compound in phosphate buffer at pH 6.6 assessed as potassium ferric cyanide ion reducing activity at 5 umol/ml after 20 mins by spectrophotometric method relative to control; format: functional; parameters: scale not given: the % may be the effect or the level left; in short: as §1
[9] = tested on: Rattus norvegicus; assay: Anti-inflammatory activity in rat assessed as reduction in carrageenan-induced paw edema at 5 mg/kg, po measured after 5 hrs by plethysmographic method relative to control; format: functional; parameters: scale not given: the % may be the effect or the level left; in short: as §2
[10] = tested on: Rattus norvegicus; assay: Anti-inflammatory activity in rat assessed as reduction in carrageenan-induced paw edema at 25 mg/kg, po measured after 5 hrs by plethysmographic method relative to control; format: functional; parameters: scale not given: the % may be the effect or the level left; in short: as §2
[11] = tested on: Rattus norvegicus; assay: Ulcerogenicity in rat model of carrageenan-induced paw edema assessed as diameter of lesion in gastric wall at 75 mg/kg, po measured after 5 hrs; format: toxicity, organism-based; conditions: in vivo; in short: as §3
[12] = Antioxidant activity of the compound in phosphate buffer at pH 6.6 assessed as potassium ferric cyanide ion reducing activity at 50 umol/ml after 20 mins by spectrophotometric method relative to control; format: functional; parameters: scale not given: the % may be the effect or the level left; in short: as §1
[13] = tested on: Rattus norvegicus; assay: Anti-inflammatory activity in po dosed rat assessed as reduction in carrageenan-induced paw edema measured after 5 hrs by plethysmographic method; format: functional; in short: as §2
[14] = Antioxidant activity of the compound in phosphate buffer at pH 6.6 assessed as potassium ferric cyanide ion reducing activity at 25 umol/ml after 20 mins by spectrophotometric method relative to control; format: functional; parameters: scale not given: the % may be the effect or the level left; in short: as §1
[15] = Antioxidant activity of the compound in phosphate buffer at pH 6.6 assessed as potassium ferric cyanide ion reducing activity after 20 mins by spectrophotometric method; format: functional; in short: as §1
[16] = tested on: Rattus norvegicus; assay: Ulcerogenicity in rat model of carrageenan-induced paw edema assessed as diameter of lesion in gastric wall at 30 mg/kg, po measured after 5 hrs; format: toxicity, organism-based; conditions: in vivo; in short: as §3
[17] = tested on: Rattus norvegicus; assay: Anti-inflammatory activity in rat assessed as reduction in carrageenan-induced paw edema at 30 mg/kg, po measured after 5 hrs by plethysmographic method relative to control; format: functional; parameters: scale not given: the % may be the effect or the level left; in short: as §2
[18] = tested on: Rattus norvegicus; assay: Anti-inflammatory activity in rat assessed as reduction in carrageenan-induced paw edema at 10 mg/kg, po measured after 5 hrs by plethysmographic method relative to control; format: functional; parameters: scale not given: the % may be the effect or the level left; in short: as §2
[19] = tested on: Rattus norvegicus; assay: Ulcerogenicity in rat model of carrageenan-induced paw edema assessed as diameter of lesion in gastric wall at 10 mg/kg, po measured after 5 hrs; format: toxicity, organism-based; conditions: in vivo; in short: as §3
[20] = tested on: Rattus norvegicus; assay: Ulcerogenicity in rat model of carrageenan-induced paw edema assessed as diameter of lesion in gastric wall at 40 mg/kg, po measured after 5 hrs; format: toxicity, organism-based; conditions: in vivo; in short: as §3
[21] = tested on: Rattus norvegicus; assay: Anti-inflammatory activity in rat assessed as reduction in carrageenan-induced paw edema at 40 mg/kg, po measured after 5 hrs by plethysmographic method relative to control; format: functional; parameters: scale not given: the % may be the effect or the level left; in short: as §2
[22] = tested on: Rattus norvegicus; assay: Anti-inflammatory activity in rat assessed as reduction in carrageenan-induced paw edema at 2.5 mg/kg, po measured after 5 hrs by plethysmographic method relative to control; format: functional; parameters: scale not given: the % may be the effect or the level left; in short: as §2
[23] = tested on: Rattus norvegicus; assay: Ulcerogenicity in rat model of carrageenan-induced paw edema assessed as diameter of lesion in gastric wall at 2.5 mg/kg, po measured after 5 hrs; format: toxicity, organism-based; conditions: in vivo; in short: as §3
[24] = tested on: Rattus norvegicus; assay: Toxicity in rat model of carrageenan-induced paw edema assessed as behavioral changes at 2.5 to 40 mg/kg, po measured during compound dosing; format: organism-based; conditions: in vivo

EC50 [15] [mM]	SMILES	Activity [1] [%]	Activity [2]	Activity [3] [%]	Activity [4] [%]	Activity [5] [mm]	Activity [6] [mm]	Activity [7] [%]	Activity [8] [%]	Activity [9] [%]	Activity [10] [%]	Activity [11] [mm]	Activity [12] [%]	ED50 [13] [mg/kg]	Activity [14] [%]	other results
> 50	CCCCn1c(CCC)nc2cc([N+](=O)[O-])ccc21	2.5	Non-Toxic	0.6	52.27	0.7	0.35	16.8	6.8	29.55	47.73	1.04	45.4	4.79	29.2	–
7.4	O=C1O[C@H]([C@@H](O)CO)C(O)=C1O [ASCORBIC ACID]	15.5	–	6.8	–	–	–	60.8	39.8	–	–	–	69.4	–	65.2	–
–	CS(=O)(=O)c1ccc(C2=C(c3ccccc3)C(=O)OC2)cc1 [ROFECOXIB]	–	–	–	–	–	–	–	–	–	–	–	–	–	–	Activity [16]: 2.92 mm; Activity [17]: 78.95%
18.2	CCCCn1c(CCC)nc2cc(N)ccc21	15.4	Non-Toxic	6.3	59.09	0.54	0.28	44.8	29.9	59.09	56.82	1.13	62.5	5.52	55.6	–
> 50	CCCCCCn1c(CCC)nc2cc([N+](=O)[O-])ccc21	2.8	Non-Toxic	0.9	78.25	0.54	0.22	17.9	6.8	51.87	61.26	1.26	45.9	3.97	30.1	–
3.7	CCCCCn1c(CCC)nc2cc(NS(C)(=O)=O)ccc21	32.7	–	15.4	–	–	–	66.5	58	–	–	–	79.1	2.55	72.8	Activity [18]: 86.36%; Activity [19]: 0.5 mm; Activity [20]: 1.01 mm; Activity [21]: 95.64%; Activity [22]: 48.18%; Activity [23]: 0.25 mm; Activity [24]: Non-Toxic
–	CCCc1nc2ccccc2[nH]1	–	Non-Toxic	–	77.27	0.2	0.1	–	–	0.45	53.18	0.42	–	5.53	–	–
10.3	CCCCCCn1c(CCC)nc2cc(N)ccc21	12.9	Non-Toxic	6	69.13	0.52	0.27	48	34.5	33.13	49.8	1.06	65.9	5.16	57.1	–
–	COc1ccc2c(c1)c(CC(=O)O)c(C)n2C(=O)c1ccc(Cl)cc1 [INDOMETHACIN]	–	–	–	–	–	–	–	–	–	–	–	–	2.2	–	Activity [18]: 75%; Activity [19]: 19.4 mm
> 50	CCCCCn1c(CCC)nc2cc([N+](=O)[O-])ccc21	2.1	Non-Toxic	0.4	68.18	0.69	0.33	10.7	5.8	63.64	68.18	1.03	39.8	4.8	20.8	–
–	CCCc1nc2cc([N+](=O)[O-])ccc2[nH]1	–	Non-Toxic	–	6.82	0.22	0	–	–	2.27	6.82	0.32	–	–	–	–
5.1	CCCCCCn1c(CCC)nc2cc(NS(C)(=O)=O)ccc21	29.2	–	10.6	–	–	–	66.5	49.7	–	–	–	75.4	2.45	69.6	Activity [18]: 86.36%; Activity [19]: 0.69 mm; Activity [20]: 1.02 mm; Activity [21]: 97.62%; Activity [22]: 50.18%; Activity [23]: 0.2 mm; Activity [24]: Non-Toxic
10.2	CCCCCn1c(CCC)nc2cc(N)ccc21	18.7	Non-Toxic	8.7	66.36	0.52	0.27	49	30.2	45.91	54.36	1.06	67.3	5.47	60.1	–
4	CCCCn1c(CCC)nc2cc(NS(C)(=O)=O)ccc21	31.3	–	12.2	–	–	–	61.8	59.8	–	–	–	73.5	2.58	70.3	Activity [18]: 86.36%; Activity [19]: 0.51 mm; Activity [20]: 1.1 mm; Activity [21]: 92.73%; Activity [22]: 43.64%; Activity [23]: 0.27 mm; Activity [24]: Non-Toxic
